≈ marks a conversion by molar mass, not a printed value. Calls of active or inactive are those of the source. No cut-off for these calls is given here.
Assays:
[1] = Inhibition of PDE4 expressed in HEK293 cells coexpressing cyclic nucleotide gated ion channel mutant assessed as inhibition of NECA-induced cAMP production treated 15 mins before NECA challenge measured after 45 mins by FLIPR assay; assay type: cell-based
[2] = Solubility in 0.1 M phosphate buffer at pH 7.4 by shake-flask method; assay type: physicochemical
Outline: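 Shake-flask solubility in 0.1 M phosphate buffer, pH 7.4.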

[3] = molecular target: 3',5'-cyclic-AMP phosphodiesterase 4B (Homo sapiens, UniProt Q07343); assay: Inhibition of human His6-tagged PDE4B (152-487) expressed in Escherichia coli BL21 (DE3) after 1 hr
3',5'-cyclic-AMP phosphodiesterase 4B, sequence (Q07343 whole entry): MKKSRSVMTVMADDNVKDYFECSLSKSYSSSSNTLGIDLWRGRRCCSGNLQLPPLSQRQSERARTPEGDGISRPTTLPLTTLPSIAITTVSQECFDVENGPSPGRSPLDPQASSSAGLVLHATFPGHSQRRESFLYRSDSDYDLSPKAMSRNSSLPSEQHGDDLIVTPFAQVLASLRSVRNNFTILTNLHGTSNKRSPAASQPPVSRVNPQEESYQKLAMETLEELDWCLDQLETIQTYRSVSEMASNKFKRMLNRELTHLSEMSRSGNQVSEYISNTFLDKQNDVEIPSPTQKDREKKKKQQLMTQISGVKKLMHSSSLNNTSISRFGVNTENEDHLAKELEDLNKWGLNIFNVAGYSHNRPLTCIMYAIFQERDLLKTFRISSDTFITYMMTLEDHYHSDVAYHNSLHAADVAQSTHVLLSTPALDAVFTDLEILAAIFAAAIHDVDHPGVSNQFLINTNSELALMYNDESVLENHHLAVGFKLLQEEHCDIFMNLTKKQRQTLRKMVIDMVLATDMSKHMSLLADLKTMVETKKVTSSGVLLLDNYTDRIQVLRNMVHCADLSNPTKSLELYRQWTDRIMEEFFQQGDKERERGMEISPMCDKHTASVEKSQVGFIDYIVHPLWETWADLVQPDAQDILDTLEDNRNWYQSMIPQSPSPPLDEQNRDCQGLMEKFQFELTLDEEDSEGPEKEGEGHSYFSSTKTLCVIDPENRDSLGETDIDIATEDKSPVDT

[4] = Solubility in water; assay type: physicochemical
HEK293 = assay: Inhibition of PDE4 expressed in HEK293 cells coexpressing cyclic nucleotide gated ion channel mutant assessed as inhibition of NECA-induced cAMP production at 70 uM treated 15 mins before NECA challenge measured after 45 mins by FLIPR assay; assay type: cell-based
Rattus norvegicus [5] = assay: Induction of tear secretion in rat at 10 ug/ml by topical administration after 10 mins by phenol red thread test; assay type: functional, organism-based
Outline: (§1)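 Rats received compound topically, and tear secretion was measured 10 min later by phenol red thread test. Percent increase is relative to untreated animals, and significance is versus saline by ANOVA with Dunnett's post-test. Positive control was isoproterenol (10 µg/mL).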

Rattus norvegicus [6] = assay: Induction of tear secretion in rat at 100 ug/ml by topical administration after 10 mins by phenol red thread test; assay type: functional, organism-based; outline: as §1
Oryctolagus cuniculus [7] = organism: Oryctolagus cuniculus; assay: Antiinflammatory activity in rabbit assessed as inhibition of lacrimal gland inflammation-induced dry eye at 10 ng/ml to 10 ug/ml bid for 4 days; assay type: functional, organism-based; conditions: Lachrymal gland
Outline: (§2)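 Rabbit dry eye induced by lacrimal gland inflammation. Compound given topically b.i.d. for 4 days. Read-out is corneal staining, scored as percent inhibition versus vehicle, with dexamethasone (100 µg/mL) as positive control. Statistics by ANOVA with Dunnett's post-test.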

Oryctolagus cuniculus [8] = organism: Oryctolagus cuniculus; assay: Antiinflammatory activity in rabbit assessed as inhibition of lacrimal gland inflammation-induced dry eye at 0.001 to 10 ug/ml bid for 4 days; assay type: functional, organism-based; conditions: Lachrymal gland, 0.01 to 10 ug/ml, in the assay text read “0.01 to 10 ug/ml” for “0.001 to 10 ug/ml”; outline: as §2

| IC50 [1] [nM] | solubility thermodynamic [2] [µg/mL] | IC50 [3] [nM] | SMILES | also measured |
| --- | --- | --- | --- | --- |
| 30 | 300 (≈ 589 µM) | 1 | COc1ccc2c(Nc3c(Cl)cncc3Cl)cc(=O)oc2c1OCCCCCCCCC(=O)O | – |
| 280 | 900 (≈ 1930 µM) | 17 | COc1ccc2c(Nc3c(Cl)cncc3Cl)cc(=O)oc2c1OCCCCCC(=O)O | solubility [4]: 900 µg/mL (≈ 1930 µM) |
| 1100 | – | 400 | COc1ccc2c(Nc3c(Cl)cncc3Cl)nncc2c1OC1CCCC1 | – |
| – | – | 500 | COc1ccc2c(Nc3c(Cl)cncc3Cl)nccc2c1OC1CCCC1 | inhibition (HEK293): inactive |
| 8200 | – | 3300 | COc1ccc2c(Nc3c(Cl)cncc3Cl)ccnc2c1OC1CCCC1 | – |
| 660 | 60 (≈ 129 µM) | 21 | COc1ccc2c(Nc3c(Cl)cncc3Cl)cc(=O)oc2c1OCCCCCN(C)C | – |
| 1820 | 1800 (≈ 3980 µM) | 45 | COc1ccc2c(Nc3c(Cl)cncc3Cl)cc(=O)oc2c1OCCCCN(C)C | Activity (Rattus norvegicus [5]): Active; Activity (Rattus norvegicus [6]): Active; Activity (Oryctolagus cuniculus [7]): Active; Activity (Oryctolagus cuniculus [8]): Active |
| 5350 | – | 1180 | COc1ccc2c(Nc3c(Cl)cncc3Cl)cc(=O)oc2c1OCC(=O)O | – |
| 40 | 300 (≈ 606 µM) | 2 | COc1ccc2c(Nc3c(Cl)cncc3Cl)cc(=O)oc2c1OCCCCCCCC(=O)O | – |
| > 30000 | – | 16000 | COc1ccc2c(Nc3c(Cl)cncc3Cl)coc2c1OC1CCCC1 | – |
| 730 | 500 (≈ 1100 µM) | 43 | COc1ccc2c(Nc3c(Cl)cncc3Cl)cc(=O)oc2c1OCCCCC(=O)O | – |
| 1 | – | – | O=C(Nc1c(Cl)cncc1Cl)c1ccc(OC(F)F)c(OCC2CC2)c1 [ROFLUMILAST] | – |
| > 30000 | – | 670 | COc1ccc2c(Nc3c(Cl)cncc3Cl)cc(=O)oc2c1OCCCN(C)C | – |
| 10000 | – | 2300 | COc1ccc2c(Nc3c(Cl)cncc3Cl)ncnc2c1OC1CCCC1 | – |
| 28 | 0.3 (≈ 0.712 µM) | – | COc1ccc2c(Nc3c(Cl)cncc3Cl)cc(=O)oc2c1OC1CCCC1 | – |
| 890 | – | 80 | COc1ccc2c(Nc3c(Cl)cncc3Cl)cc(=O)oc2c1OCCCC(=O)O | – |
| 150 | – | 3 | COc1ccc2c(Nc3c(Cl)cncc3Cl)cc(=O)oc2c1OCCCCCCCN(C)C | – |
| 120 | 1400 (≈ 2910 µM) | 2 | COc1ccc2c(Nc3c(Cl)cncc3Cl)cc(=O)oc2c1OCCCCCCC(=O)O | solubility [4]: 1400 µg/mL (≈ 2910 µM) |
| 150 | – | 2 | COc1ccc2c(Nc3c(Cl)cncc3Cl)cc(=O)oc2c1OCCCCCCCCN(C)C | – |
| > 30000 | – | > 30000 | COc1ccc2c(c1OC1CCCC1)OCCC2Nc1c(Cl)cncc1Cl (stereo not given) | – |
| 180 | – | 5 | COc1ccc2c(Nc3c(Cl)cncc3Cl)cc(=O)oc2c1OCCCCCCN(C)C | – |

| SMILES | IC50 [1] [nM] | solubility thermodynamic [2] [µg/mL] | IC50 [3] [nM] | also measured |
| --- | --- | --- | --- | --- |
| COc1ccc(C(=O)Nc2c(Cl)cncc2Cl)cc1OC1CCCC1 | 13 | – | – | – |

Reference: ChEMBL document CHEMBL1158541, “Water-soluble PDE4 inhibitors for the treatment of dry eye” (Bioorg Med Chem Lett, 2010)
